Experimental data taken from ChEMBL document CHEMBL3124872, “Discovery and early development of TMC647055, a non-nucleoside inhibitor of the hepatitis C virus NS5B polymerase” (J Med Chem, 2014).
Calls of active or inactive are those of the source. The rule behind the calls is not given here.

What was measured:
[1] = test system: Hepatitis C virus; test: Antiviral activity against Hepatitis C virus harboring […] L31V mutant infected in human HuH7 by luciferase reporter gene assay; assay type: functional, organism-based; settings: Hepacivirus hominis; Huh-7
[2] = Selectivity ratio of EC50 for Hepatitis C virus genotype 2b to EC50 for wild-type Hepatitis C virus Con 1b; assay type: functional
In short: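 Transient replicon assay using chimeric replicons carrying NS5B from genotype 2a or 2b patient isolates. EC50 was compared with that against the genotype 1b replicon.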

[3] = test system: Hepatitis C virus; test: Antiviral activity against Hepatitis C virus genotype 1a infected in po dosed human assessed as decrease in HCV RNA level administered bid for 5 days followed by morning dose on day 6; assay type: functional, organism-based; settings: Hepacivirus hominis; subtype 1a
In short: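 HCV genotype 1-infected patients received oral b.i.d. doses of 500 mg or 1000 mg in a hydroxypropyl-β-cyclodextrin vehicle for 5 days, plus a morning dose on day 6. The read-out was the median maximum decrease in HCV RNA from baseline in GT1a patients with data up to Day 6.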

[4] = test system: Hepatitis C virus; test: Antiviral activity against Hepatitis C virus harboring […] Y93H mutant infected in human HuH7 by luciferase reporter gene assay; assay type: functional, organism-based; settings: Hepacivirus hominis; Huh-7
[5] = test system: Hepatitis C virus; test: Antiviral activity against Hepatitis C virus harboring NS5B M423T mutant infected in human HuH7 by luciferase reporter gene assay; assay type: functional, organism-based; settings: Hepacivirus hominis; Huh-7
[6] = test system: Hepatitis C virus; test: Antiviral activity against Hepatitis C virus genotype 1b infected in human HuH7 cells after 72 hrs by luciferase reporter gene assay; assay type: functional, organism-based, Hepacivirus hominis; settings: Huh-7, 72 h
[7] = Cytotoxicity against human HuH7 cells; assay type: cell-based, Huh-7
[8] = test system: Homo sapiens; test: Toxicity in HCV genotype 1-infected patient assessed as effect on food consumption at 500 to 1000 mg, po bid for 5 days followed by morning dose on day 6; assay type: organism-based; settings: in vivo, 120 h
In short: (§1)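 HCV genotype 1-infected patients given oral b.i.d. doses of 500 or 1000 mg for 5 days plus a morning dose on day 6, in hydroxypropyl-β-cyclodextrin vehicle; adverse events with grading, laboratory parameters, vital signs, food consumption, appetite and ECG monitored.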

[9] = Binding affinity to Hepatitis C virus Con 1b wild-type NS5B by surface plasmon resonance analysis; design: species or system Hepatitis C virus (isolate Con1)
In short: (§2)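 Surface plasmon resonance binding to NS5B polymerase of the stated genotype; association and dissociation rate constants measured, from which Kd and residence half-life were derived; median Kd reported.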

[10] = test system: Homo sapiens; test: Toxicity in human assessed as grade-3 adverse events at 300 to 1250 mg, po bid for 5 days followed by morning dose on day 6; assay type: organism-based; settings: in vivo, 120 h
In short: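 Oral b.i.d. dosing for 5 days plus a single morning dose on day 6, in a hydroxypropyl-β-cyclodextrin vehicle. Healthy volunteers received 300, 1000 or 1250 mg; HCV genotype 1-infected patients received 500 or 1000 mg. Monitoring covered adverse events graded by severity, laboratory parameters, vital signs, food consumption, appetite and ECG.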

[11] = Inhibition of His6-tagged Hepatitis C virus Con 1b NS5B delta21 RNA dependent RNA polymerase expressed in Escherichia coli Rosetta 2 (DE3) after 2 hrs by primer-dependent transcription assay in presence of 5'-biotinylated rG13 primer
[12] = test system: Homo sapiens; test: Toxicity in human assessed as effect on appetite at 300 to 1250 mg, po bid for 5 days followed by morning dose on day 6; assay type: organism-based; settings: in vivo, 120 h
In short: (§3)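 Healthy volunteers given oral b.i.d. doses of 300, 1000 or 1250 mg for 5 days plus a morning dose on day 6, in hydroxypropyl-β-cyclodextrin vehicle; adverse events, laboratory parameters, vital signs, food consumption, appetite, ECG and plasma 4-β-hydroxycholesterol (CYP3A4 induction marker) monitored.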

[13] = test system: Hepatitis C virus subtype 1b
[14] = test system: Hepatitis C virus; test: Antiviral activity against Hepatitis C virus genotype 1b infected in human HuH7 by transient replicon assay; assay type: functional, organism-based, Hepacivirus hominis; settings: Huh-7
In short: (§4)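 Transient replicon assay using chimeric replicons whose NS5B region is derived from patient isolates of the stated genotype.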

[15] = test system: Hepatitis C virus; test: Antiviral activity against Hepatitis C virus genotype 1b infected in human assessed as log10 reduction in HCV RNA level at 1000 mg, po bid for 5 days followed by morning dose on day 6 relative to control; assay type: functional, Hepacivirus hominis
In short: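 Oral b.i.d. dosing of HCV genotype 1-infected patients at 500 mg or 1000 mg for 5 days, plus a morning dose on day 6, in hydroxypropyl-β-cyclodextrin vehicle. Read-out was the median maximum decrease in plasma HCV RNA from baseline (log10), using patients with HCV RNA data available up to Day 6.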

[16] = Binding affinity to His6-tagged Hepatitis C virus Con 1b NS5B delta21 RNA dependent RNA polymerase expressed in Escherichia coli Rosetta 2 (DE3) by surface plasmon resonance analysis; design: species or system Hepatitis C virus (isolate Con1); in short: as §2
[17] = test system: Hepatitis C virus; test: Antiviral activity against Hepatitis C virus genotype 1a infected in human HuH7 by transient replicon assay; assay type: functional, organism-based, Hepacivirus hominis; settings: subtype 1a, Huh-7; in short: as §4
[18] = Binding affinity to Hepatitis C virus genotype 1a NS5B by surface plasmon resonance analysis; design: species or system Hepatitis C virus subtype 1a; in short: as §2
[19] = Cytotoxicity against human MT4 cells; assay type: cell-based
[20] = Drug uptake in Sprague-Dawley rat liver at 10 mg/kg, po after 7 hrs; assay type: ADME, organism-based; design: dose 10 mg/kg, route oral; settings: read-out: Drug uptake
[21] = test system: Hepatitis C virus; test: Antiviral activity against Hepatitis C virus harboring NS5B M414T mutant infected in human HuH7 by luciferase reporter gene assay; assay type: functional, organism-based; settings: Hepacivirus hominis; Huh-7
[22] = Binding affinity to Hepatitis C virus genotype 2b NS5B by surface plasmon resonance analysis; design: species or system Hepatitis C virus subtype 2b; in short: as §2
[23] = test system: Hepatitis C virus; test: Antiviral activity against Hepatitis C virus genotype 1b harboring NS5B NNI-1 site V494A mutant infected in human HuH7 by luciferase reporter gene assay relative to wild-type HCV genotype 1b; assay type: functional, Hepacivirus hominis, Huh-7
[24] = Cytotoxicity against African green monkey Vero E6 cells after 3 days by resazurin-based fluorescence analysis; assay type: cell-based; settings: chlorocebus sabaeus
[25] = test system: Rattus norvegicus; test: Toxicity in rat assessed as decrease in body weight at 1000 mg/kg/day after 5 days; assay type: organism-based; settings: in vivo, 120 h
[26] = test system: Hepatitis C virus; test: Antiviral activity against Hepatitis C virus genotype 1b infected in human HuH7 assessed as clearance of replicon cells at 3.75 uM preincubated for 2 weeks followed by 3 week rebound phase by RT-PCR analysis; assay type: functional, organism-based; settings: Hepacivirus hominis, Huh-7
In short: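 Clearance-and-rebound test in Huh7-Luc genotype 1b replicon cells. Cells were incubated with inhibitor (3.75 μM alone) for 14 days, then held for a 3-week rebound phase without inhibitor. Replicon RNA was followed for clearance and rebound.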

[27] = test system: Hepatitis C virus; test: Antiviral activity against Hepatitis C virus genotype 6a infected in human HuH7 by transient replicon assay; assay type: functional, organism-based, Hepacivirus hominis; settings: Huh-7; in short: as §4
[28] = test system: Homo sapiens; test: Toxicity in HCV genotype 1-infected patient assessed as effect on laboratory parameters at 500 to 1000 mg, po bid for 5 days followed by morning dose on day 6; assay type: organism-based; settings: in vivo, 120 h; in short: as §1
[29] = test system: Hepatitis C virus; test: Antiviral activity against Hepatitis C virus genotype 2a infected in human HuH7 by transient replicon assay; assay type: functional, organism-based, Hepacivirus hominis; settings: Huh-7; in short: as §4
[30] = test system: Homo sapiens; test: Toxicity in human assessed as effect on ECG profile at 300 to 1250 mg, po bid for 5 days followed by morning dose on day 6; assay type: organism-based; settings: in vivo, 120 h; in short: as §3
[31] = test system: Homo sapiens; test: Toxicity in HCV genotype 1-infected patient assessed as effect on ECG profile at 500 to 1000 mg, po bid for 5 days followed by morning dose on day 6; assay type: organism-based; settings: in vivo, 120 h; in short: as §1
[32] = test system: Homo sapiens; test: Toxicity in human assessed as effect on vital signs at 300 to 1250 mg, po bid for 5 days followed by morning dose on day 6; assay type: organism-based; settings: in vivo, 120 h; in short: as §3

## COc1ccc2c(c1)C=C1Cn3c-2c(C2CCCCC2)c2ccc(cc23)C(=O)NS(=O)(=O)N(C)CCOCCN(C)C1=O [TMC-647055]
[1]
  Activity: Active
[2]
  Ratio EC50: >200
[3]
  Activity: Dose-dependent effect
[4]
  Activity: Active
[5]
  Activity: Active
[6]
  EC50: 77 nM
[7]
  CC50: 42100 nM
[8]
  Activity: Non-toxic
[9]
  Kd: 4.1 nM
[10]
  Activity: Non-toxic
[11]
  IC50: 34 nM
[12]
  Activity: Non-toxic
[13]
  T1/2: 2.17 h
[14]
  EC50: 27 nM
[15]
  FC: 3.4
[16]
  Kd: 4.1 nM
[17]
  EC50: 48 nM
[18]
  Kd: 7.3 nM
[19]
  CC50: 28900 nM
[20]
  concentration at 7 h: 7800 ng/g
[21]
  Activity: Active
[22]
  Kd: 880 nM
[23]
  fold change (FC): 3
[24]
  CC50 at 72 h: > 50000 nM
[25]
  Activity: Toxic
[26]
  Activity: inactive
[27]
  EC50: 113 nM
[28]
  Activity: Non-toxic
[29]
  EC50: 12500 nM
[30]
  Activity: Non-toxic
[31]
  Activity: Non-toxic
[32]
  Activity: Non-toxic
